The list is not random: actives were taken first. Their share in the collection is about 2.3%.
TRPC6 activator – mouse TRPC6 channel activation; HEK293-TRPC6 membrane potential dye fluorescence; stronger effect = higher value; B-score at 10 µM; actives 0.13% (n = 310,000); AID 2550;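 active = B-score of the integrated fluorescence ratio above library mean plus 3 SD, and starting fluorescence ratio within library mean plus 5 SD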;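 also: higher score means more depolarization so channel activation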
TRPC4 act – opens the mouse TRPC4 cation channel; Q9QUQ5; HEK293 TRPC4beta/mu-opioid, Fluo4 calcium fluorescence; stronger effect = higher value; B-score at 10 µM; actives 0.49% (n = 310,000); AID 2237;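 active = B-score above 5 SD of library B-scores, and initial fluorescence ratio not above library mean plus 5 SD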;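 also: positive B-score marks a calcium rise read as TRPC4 activation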
Target sequence (Q9QUQ5 whole entry, looked up): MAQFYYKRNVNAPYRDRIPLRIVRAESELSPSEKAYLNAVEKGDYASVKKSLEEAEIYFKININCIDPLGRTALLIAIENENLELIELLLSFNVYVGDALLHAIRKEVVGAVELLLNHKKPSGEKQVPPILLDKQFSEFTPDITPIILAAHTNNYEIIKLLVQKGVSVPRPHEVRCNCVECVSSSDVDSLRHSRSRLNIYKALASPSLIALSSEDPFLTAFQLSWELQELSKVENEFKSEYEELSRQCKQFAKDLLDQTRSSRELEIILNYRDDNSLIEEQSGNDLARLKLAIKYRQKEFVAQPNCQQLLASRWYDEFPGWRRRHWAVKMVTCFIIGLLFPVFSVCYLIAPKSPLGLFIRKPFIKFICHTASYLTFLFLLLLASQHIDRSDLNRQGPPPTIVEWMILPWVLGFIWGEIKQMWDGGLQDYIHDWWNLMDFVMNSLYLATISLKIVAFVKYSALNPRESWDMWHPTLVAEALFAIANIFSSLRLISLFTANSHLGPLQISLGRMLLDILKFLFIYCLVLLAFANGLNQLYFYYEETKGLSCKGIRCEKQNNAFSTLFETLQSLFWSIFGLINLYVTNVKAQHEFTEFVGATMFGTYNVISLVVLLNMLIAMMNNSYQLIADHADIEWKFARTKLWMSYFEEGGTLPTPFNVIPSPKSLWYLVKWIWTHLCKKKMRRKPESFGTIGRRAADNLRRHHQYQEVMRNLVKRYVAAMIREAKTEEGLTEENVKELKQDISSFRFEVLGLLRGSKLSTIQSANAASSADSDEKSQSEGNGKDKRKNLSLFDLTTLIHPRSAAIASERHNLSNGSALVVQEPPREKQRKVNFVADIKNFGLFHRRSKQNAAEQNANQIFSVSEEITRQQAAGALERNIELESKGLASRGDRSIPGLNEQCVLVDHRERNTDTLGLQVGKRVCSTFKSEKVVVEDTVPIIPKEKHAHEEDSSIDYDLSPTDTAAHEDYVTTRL
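Material: HEK293 stable line with TRPC4beta plus mu-opioid receptor; technique: Fluo4 calcium-sensitive dye fluorescence, kinetic, 1 Hz baseline; timing: Fluo4 dye loading 45 min at room temperature, 110 s recording; controls: assay buffer as low control, maximal DAMGO as high control; read-out: integrated baseline-normalised fluorescence ratio, converted to per-well B score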
TRPC6 inh – inhibitors of mouse TRPC6 channel | AID 2553 | B-score at 10 µM | actives 1.1% (n = 310,000) | HEK293-TRPC6, membrane potential dye, ACh-evoked depolarization; stronger effect = lower value | Q61143;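 active = B-score under library mean minus 3 SD, initial fluorescence not abnormally high, positive integrated signal ratio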;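 also: B-score derived from integrated fluorescence ratio over the kinetic read; more negative B-score means stronger inhibition of depolarization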
TRPC4 block – inhibitors of mouse TRPC4 channel; Q9QUQ5; HEK293 TRPC4beta/mu-opioid, DAMGO-evoked Fluo4 calcium flux; stronger effect = lower value; B-score at 10 µM; actives 0.39% (n = 300,000);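 active = B-score over 3 SD under the library average, no early fluorescence shift, positive overall ratio signal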
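Assay system – HEK293 line stably carrying TRPC4beta and mu-opioid receptor · Doses – single dose · Detection – Fluo4 calcium-dye fluorescence, kinetic read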
TRPC4 potent – TRPC4 (mouse) allosteric potentiation; actives 0.42% (n = 310,000); B-score at 10 µM; HEK293 TRPC4beta/mu-opioid, DAMGO EC20, Fluo-4 Ca2+ flux; stronger effect = higher value; Q9QUQ5;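 active = B-score of calcium response area above 5 SD of library B-scores, with initial fluorescence ratio within 5 SD of library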
Yeast superoxide – caloric restriction mimetics inhibiting age-related superoxide in yeast; S. cerevisiae aged cells, superoxide DHE fluorescence; stronger effect = lower value; superoxide response (% of plate mean), % at 10 µM; actives 0.18% (n = 330,000); AID 2690;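 active = superoxide response under a set limit, about three screen SD below normal, cut at about 65% in these data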;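 also: yeast aged for seven days with compound at 30 °C before DHE staining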
HEK293 TRPC6 ctr – parental HEK293 nonspecific activity of TRPC6 modulators; shares compounds with TRPC6 inh; membrane potential dye fluorescence; membrane potential signal change, % at 10 µM; actives 51% (n = 2,400);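 active = membrane potential signal moves up or down beyond 5 SD from buffer-only wells, on both duplicate plates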
HEK293 MPD ctr 2 – parental HEK293 nonspecific activity of TRPC6 modulators, second screen | AID 488926 | shares compounds with TRPC6 inh | inhibition, % at 10 µM | actives 14% (n = 2,400) | membrane potential dye fluorescence; after compound, maximal acetylcholine stimulation;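 active = membrane potential signal drops by more than 5 SD from the mean control signal, in both duplicate plates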
TRPC4/MOR mod – tests whether TRPC6 modulators also affect mouse TRPC4; shares compounds with TRPC6 inh; HEK293 TRPC4/mu-opioid, membrane potential fluorescence; percent change from control (negative = decrease, positive = increase), % at 10 µM; actives 69% (n = 2,400); AID 488927;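 active = membrane potential signal moved up or down beyond 5 SD of buffer control wells, in both duplicate plates, actives on both sides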
TRPC4 ctr inh 2 – mouse TRPC4 off-target activity of TRPC6 modulators, second screen; shares compounds with TRPC6 inh; HEK293 TRPC4/mu-opioid, membrane potential dye fluorescence; stimulated with maximal-effect DAMGO; AID 488928; actives 55% (n = 2,400); inhibition, % at 10 µM;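 active = drop in membrane potential signal beyond 5 SD of the control wells in both duplicate plates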;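 also: TRPC4 counter screen for TRPC6 hits run under conditions tuned for TRPC6 not TRPC4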
TRPC6 block conf – confirmation of mouse TRPC6 inhibitors; shares compounds with TRPC6 inh; HEK293-TRPC6, membrane potential dye, ACh-evoked depolarization; inhibition, % at 10 µM; actives 43% (n = 3,300);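 active = fluorescence ratio falls more than 5 SD below the full-stimulation control mean, in both duplicate runs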;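 also: integrated fluorescence ratio of peak minus minimum over baseline after agonist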
TRPC6 act conf – confirmation of mouse TRPC6 activators | AID 488961 | activation, % at 10 µM | shares compounds with TRPC6 inh | actives 11% (n = 2,800) | HEK293-TRPC6 membrane potential dye fluorescence, FDSS;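 active = ratio signal rise beyond 5 SD above unstimulated control wells' mean, seen in both duplicate runs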
A number is an active result.

Results for Cc1ccc(S(=O)(=O)N(C)C)cc1NC(=O)CSc1nnnn1-c1ccc(O)cc1 ?
TRPC6 activator: inactive; TRPC4 act: inactive; TRPC6 inh: inactive; TRPC4 block: inactive; TRPC4 potent: inactive; Yeast superoxide: inactive

Results for Cc1cccc(/C=N/NC(=O)NC2CCCCC2)c1 ?
TRPC6 activator: inactive; TRPC4 act: inactive; TRPC6 inh: inactive; TRPC4 block: inactive; TRPC4 potent: inactive; Yeast superoxide: inactive

Results for OCCn1c(-c2ccc3c(c2)OCO3)csc1=Nc1ccccc1 ?
TRPC6 activator: inactive; TRPC4 act: inactive; TRPC6 inh: inactive; TRPC4 block: inactive; TRPC4 potent: inactive; Yeast superoxide: inactive

What do the screens show for `c1ccc(-c2nc(-c3ccncc3)n[nH]2)nc1`?
TRPC6 activator: inactive; TRPC4 act: inactive; TRPC6 inh: inactive; TRPC4 block: inactive; TRPC4 potent: inactive; Yeast superoxide: inactive

Results for CN1CCc2c(sc(NC(=O)c3ccc(S(=O)(=O)N4CCOCC4)cc3)c2C(N)=O)C1 ?
TRPC6 activator: inactive; TRPC4 act: inactive; TRPC6 inh: -7.6; TRPC4 block: inactive; TRPC4 potent: inactive; Yeast superoxide: inactive; HEK293 TRPC6 ctr: -258%; HEK293 MPD ctr 2: inactive; TRPC4/MOR mod: -51%; TRPC4 ctr inh 2: 35%; TRPC6 block conf: inactive; TRPC6 act conf: inactive

How did Clc1cccc(OCCN2CCCC2)c1 do in these assays?
TRPC6 activator: inactive; TRPC4 act: inactive; TRPC6 inh: inactive; TRPC4 block: inactive; TRPC4 potent: inactive; Yeast superoxide: inactive

Results for Cc1nc(CN2CCN(Cc3nc(C(c4ccccc4)c4ccccc4)no3)CC2)cs1 ?
TRPC6 activator: inactive; TRPC4 act: inactive; TRPC6 inh: -6.4; TRPC4 block: inactive; TRPC4 potent: inactive; Yeast superoxide: inactive; HEK293 TRPC6 ctr: 101%; HEK293 MPD ctr 2: inactive; TRPC4/MOR mod: 10%; TRPC4 ctr inh 2: inactive; TRPC6 block conf: 48%

How did CC12CCC(c3c(C(=O)O)nn(-c4ccc(F)cc4)c31)C2(C)C (stereo not given) do in these assays?
TRPC6 activator: inactive; TRPC4 act: inactive; TRPC6 inh: inactive; TRPC4 block: inactive; TRPC4 potent: inactive; Yeast superoxide: inactive

How did C/C=C(/C(=C/C)c1ccc(O)cc1)c1ccc(O)cc1 do in these assays?
TRPC6 activator: inactive; TRPC4 act: inactive; TRPC6 inh: inactive; TRPC4 block: inactive; TRPC4 potent: inactive; Yeast superoxide: inactive

How did CCOc1ccc(C2=CSC3=NCCN23)cc1[N+](=O)[O-] do in these assays?
TRPC6 activator: inactive; TRPC4 act: inactive; TRPC6 inh: inactive; TRPC4 block: inactive; TRPC4 potent: inactive; Yeast superoxide: inactive

How did CC(C)Oc1cccc(C(=O)NC(=S)Nc2ccc(N3CCN(C)CC3)cc2)c1 do in these assays?
TRPC6 activator: inactive; TRPC4 act: inactive; TRPC6 inh: -6.3; TRPC4 block: inactive; TRPC4 potent: 16; Yeast superoxide: inactive; HEK293 TRPC6 ctr: inactive; HEK293 MPD ctr 2: inactive; TRPC4/MOR mod: inactive; TRPC4 ctr inh 2: 62%; TRPC6 block conf: 42%; TRPC6 act conf: inactive
